Values after ≈ are worked out from the molar mass of the structure shown.

This is an account of results in ChEMBL document CHEMBL1154956, “Stereospecific synthesis of oximes and oxime ethers of 3-azabicycles: A SAR study towards antimicrobial agents” (2010).

What all share (type): functional
For one test, the system named is Candida albicans. In words: Antifungal activity against Candida albicans by NCCLS broth microdilution method. The essentials:
(§1)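 MIC90 was taken as the lowest concentration that inhibited 90% of pathogen growth after incubation, reported in μg/mL. Broth dilution followed the NCCLS reference standards: M27-A for yeasts and the proposed standard for conidium-forming filamentous fungi. Fluconazole was the reference drug.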
(In general: Broth dilution looks for growth in wells or tubes with falling amounts of substance.)

A further test relates to Cryptococcus neoformans. Briefly: Antifungal activity against Cryptococcus neoformans by NCCLS broth microdilution method. The essentials: as §1
A further test concerns Bacillus subtilis. Briefly: Antibacterial activity against Bacillus subtilis by NCCLS broth microdilution method.
The test system of a further test is Pseudomonas aeruginosa. In words: Antibacterial activity against Pseudomonas aeruginosa by NCCLS broth microdilution method.
In the next test the test system is Staphylococcus aureus. In words: Antibacterial activity against Staphylococcus aureus by NCCLS broth microdilution method.
The test system of a further test is Klebsiella pneumoniae. In words: Antibacterial activity against Klebsiella pneumoniae by NCCLS broth microdilution method.
The next test has as its system Aspergillus niger. Briefly: Antifungal activity against Aspergillus niger by NCCLS broth microdilution method. An outline of the steps:
as §1

The next test deals with Candida parapsilosis. Briefly: Antifungal activity against Candida parapsilosis by NCCLS broth microdilution method. An outline of the steps: as §1
[1] abbreviates: Candida albicans, read-out: MIC90.
The mark [2] stands for this setting: Cryptococcus neoformans, read-out: MIC90.
The mark [3] stands for this setting: Bacillus subtilis, read-out: MIC90.
Setting [4] is: Pseudomonas aeruginosa, read-out: MIC90.
Setting [5] is: Staphylococcus aureus, read-out: MIC90.
Setting [6] is: Klebsiella pneumoniae, read-out: MIC90.
[7] abbreviates: Aspergillus niger, read-out: MIC90.
Where [8] appears, read: Lodderomyces parapsilosis, read-out: MIC90.

`CC12CCCC(/C1=N\O)C(c1ccc(Cl)cc1)NC2c1ccc(Cl)cc1` (configuration not stated): the MIC90 (commonly an inhibitory concentration at the 90% level, which refers to growth in some studies and to a panel of isolates in others) is 32 mg/L (≈ 82.2 µM) in the test with Candida albicans (setting [1]); 32 mg/L (≈ 82.2 µM) with Cryptococcus neoformans (setting [2]); above 128 mg/L in the test on Bacillus subtilis (setting [3]); above 128 mg/L with Pseudomonas aeruginosa (setting [4]); 64 mg/L (≈ 164 µM) in the test with Staphylococcus aureus (setting [5]); 16 mg/L (≈ 41.1 µM) in the test on Klebsiella pneumoniae (setting [6]). The MIC90 with Aspergillus niger (setting [7]) and with Candida parapsilosis (setting [8]) was 64 mg/L (≈ 164 µM) each time.
For `CON=C1C2CC(C)CC1C(c1ccccc1F)NC2c1ccccc1F` (stereo in doubt; 55a), the MIC90 against Candida albicans was 8 mg/L (≈ 21.6 µM); in the test with Cryptococcus neoformans it was 16 mg/L (≈ 43.2 µM); with Bacillus subtilis (setting [3]), 4 mg/L (≈ 10.8 µM); with Pseudomonas aeruginosa it was 8 mg/L (≈ 21.6 µM); in the test on Staphylococcus aureus it was 2 mg/L (≈ 5.4 µM); against Klebsiella pneumoniae, 2 mg/L (≈ 5.4 µM). Moreover, the MIC90 in the test with Aspergillus niger is 16 mg/L (≈ 43.2 µM); against Candida parapsilosis, 32 mg/L (≈ 86.4 µM).
On to `CO/N=C1\C2CCCC1(C)C(c1ccc(F)cc1)NC2c1ccc(F)cc1` (configuration not stated), for which the MIC90 in the test on Candida albicans (setting [1]) turned out to be 8 mg/L (≈ 21.6 µM); in the test with Cryptococcus neoformans (setting [2]), 16 mg/L (≈ 43.2 µM); in the test with Bacillus subtilis (setting [3]), 32 mg/L (≈ 86.4 µM); in the test on Pseudomonas aeruginosa (setting [4]) it was 16 mg/L (≈ 43.2 µM); with Staphylococcus aureus (setting [5]), 8 mg/L (≈ 21.6 µM); with Klebsiella pneumoniae (setting [6]) it was 16 mg/L (≈ 43.2 µM). The MIC90 in the test with Aspergillus niger (setting [7]) was 32 mg/L (≈ 86.4 µM); in the test on Candida parapsilosis (setting [8]), 8 mg/L (≈ 21.6 µM).
Take `CO/N=C1\C2CCCC1(C)C(c1ccccc1)NC2c1ccccc1` (configuration not stated): the MIC90 with Candida albicans (setting [1]) is 128 mg/L (≈ 383 µM); in the test with Cryptococcus neoformans (setting [2]), above 128 mg/L; with Bacillus subtilis (setting [3]), above 128 mg/L; in the test on Pseudomonas aeruginosa (setting [4]) it was above 128 mg/L; in the test on Staphylococcus aureus (setting [5]) it was 64 mg/L (≈ 191 µM); in the test on Klebsiella pneumoniae (setting [6]) it was 128 mg/L (≈ 383 µM). Also, the MIC90 in the test with Aspergillus niger (setting [7]) and in the test with Candida parapsilosis (setting [8]) was above 128 mg/L each time.
For the compound `CON=C1C2CC(C)CC1C(c1ccccc1Cl)NC2c1ccccc1Cl` (stereo in doubt; 58a), the MIC90 was 8 mg/L (≈ 19.8 µM) with Candida albicans (setting [1]); 16 mg/L (≈ 39.7 µM) in the test on Cryptococcus neoformans; 8 mg/L (≈ 19.8 µM) against Bacillus subtilis; 4 mg/L (≈ 9.92 µM) against Pseudomonas aeruginosa; 4 mg/L (≈ 9.92 µM) with Staphylococcus aureus (setting [5]); 4 mg/L (≈ 9.92 µM) in the test on Klebsiella pneumoniae. The MIC90 against Aspergillus niger amounted to 32 mg/L (≈ 79.3 µM); in the test with Candida parapsilosis, 16 mg/L (≈ 39.7 µM).
As to `CO/N=C1\C2CCCC1(C)C(c1ccccc1C)NC2c1ccccc1C` (configuration not stated), the MIC90 with Candida albicans (setting [1]) was 64 mg/L (≈ 177 µM); in the test with Cryptococcus neoformans (setting [2]), 128 mg/L (≈ 353 µM); in the test on Bacillus subtilis (setting [3]), 32 mg/L (≈ 88.3 µM); in the test with Pseudomonas aeruginosa (setting [4]), 128 mg/L (≈ 353 µM); in the test with Staphylococcus aureus (setting [5]), 32 mg/L (≈ 88.3 µM); in the test with Klebsiella pneumoniae (setting [6]) it was 128 mg/L (≈ 353 µM). Besides, the figures for the MIC90 in the test with Aspergillus niger (setting [7]) and in the test on Candida parapsilosis (setting [8]) were 64 mg/L (≈ 177 µM) and 128 mg/L (≈ 353 µM), respectively.
As to `CON=C1C2CC(C)CC1C(c1ccc(Cl)cc1)NC2c1ccc(Cl)cc1` (configuration not stated), the MIC90 in the test with Candida albicans (setting [1]) came out at 32 mg/L (≈ 79.3 µM); in the test on Cryptococcus neoformans (setting [2]), 16 mg/L (≈ 39.7 µM); in the test on Bacillus subtilis (setting [3]), 16 mg/L (≈ 39.7 µM); with Pseudomonas aeruginosa (setting [4]) it was 32 mg/L (≈ 79.3 µM); with Staphylococcus aureus (setting [5]) it was 16 mg/L (≈ 39.7 µM); with Klebsiella pneumoniae (setting [6]), 8 mg/L (≈ 19.8 µM). The values for the MIC90 in the test with Aspergillus niger (setting [7]) and with Candida parapsilosis (setting [8]) were 64 mg/L (≈ 159 µM) and 16 mg/L (≈ 39.7 µM), respectively.
On to `CO/N=C1\C2CCCC1(C)C(c1ccccc1Cl)NC2c1ccccc1Cl` (configuration not stated), for which the MIC90 with Candida albicans (setting [1]) is 32 mg/L (≈ 79.3 µM); in the test on Cryptococcus neoformans (setting [2]), 4 mg/L (≈ 9.92 µM); in the test on Bacillus subtilis (setting [3]), 32 mg/L (≈ 79.3 µM); with Pseudomonas aeruginosa (setting [4]), 8 mg/L (≈ 19.8 µM); in the test with Staphylococcus aureus (setting [5]), 4 mg/L (≈ 9.92 µM); with Klebsiella pneumoniae (setting [6]), 8 mg/L (≈ 19.8 µM). Besides, the figures for the MIC90 with Aspergillus niger (setting [7]) and in the test on Candida parapsilosis (setting [8]) were 16 mg/L (≈ 39.7 µM) and 4 mg/L (≈ 9.92 µM), respectively.
With `Cc1ccccc1C1NC(c2ccccc2C)C2(C)CCCC1/C2=N\O` (configuration not stated), the MIC90 was 128 mg/L (≈ 367 µM) in the test on Candida albicans (setting [1]); above 128 mg/L in the test on Cryptococcus neoformans (setting [2]); 64 mg/L (≈ 184 µM) with Bacillus subtilis (setting [3]); above 128 mg/L in the test with Pseudomonas aeruginosa (setting [4]); 128 mg/L (≈ 367 µM) in the test with Staphylococcus aureus (setting [5]); 128 mg/L (≈ 367 µM) with Klebsiella pneumoniae (setting [6]). Besides, the MIC90 with Aspergillus niger (setting [7]) was 64 mg/L (≈ 184 µM); in the test on Candida parapsilosis (setting [8]), above 128 mg/L.
For the compound `CO/N=C1\C2CCCC1(C)C(c1ccc(Br)cc1)NC2c1ccc(Br)cc1` (configuration not stated), the MIC90 in the test on Candida albicans (setting [1]) was 64 mg/L (≈ 130 µM); with Cryptococcus neoformans (setting [2]) it was 64 mg/L (≈ 130 µM); with Bacillus subtilis (setting [3]), 64 mg/L (≈ 130 µM); in the test on Pseudomonas aeruginosa (setting [4]), above 128 mg/L; in the test on Staphylococcus aureus (setting [5]), 32 mg/L (≈ 65 µM); with Klebsiella pneumoniae (setting [6]) it was 32 mg/L (≈ 65 µM). Further, the MIC90 with Aspergillus niger (setting [7]) was found to be 32 mg/L (≈ 65 µM); with Candida parapsilosis (setting [8]), 128 mg/L (≈ 260 µM).
`CC12CCCC(/C1=N\O)C(c1cccc(Cl)c1)NC2c1cccc(Cl)c1` (configuration not stated): the MIC90 in the test with Candida albicans (setting [1]) was 64 mg/L (≈ 164 µM); in the test on Cryptococcus neoformans (setting [2]) it was 128 mg/L (≈ 329 µM); in the test on Bacillus subtilis (setting [3]) it was above 128 mg/L; in the test with Pseudomonas aeruginosa (setting [4]), above 128 mg/L; with Staphylococcus aureus (setting [5]), 64 mg/L (≈ 164 µM); in the test on Klebsiella pneumoniae (setting [6]) it was 64 mg/L (≈ 164 µM). Besides, the MIC90 in the test on Aspergillus niger (setting [7]) is above 128 mg/L; with Candida parapsilosis (setting [8]) it was 64 mg/L (≈ 164 µM).
Take `CON=C1C2CC(C)CC1C(c1ccc(F)cc1)NC2c1ccc(F)cc1` (configuration not stated): the MIC90 in the test on Candida albicans (setting [1]) came out at 16 mg/L (≈ 43.2 µM); in the test with Cryptococcus neoformans (setting [2]) it was 8 mg/L (≈ 21.6 µM); in the test with Bacillus subtilis (setting [3]) it was 16 mg/L (≈ 43.2 µM); in the test on Pseudomonas aeruginosa (setting [4]) it was 16 mg/L (≈ 43.2 µM); in the test with Staphylococcus aureus (setting [5]) it was 4 mg/L (≈ 10.8 µM); in the test on Klebsiella pneumoniae (setting [6]), 8 mg/L (≈ 21.6 µM). The MIC90 in the test with Aspergillus niger (setting [7]) was 16 mg/L (≈ 43.2 µM); in the test with Candida parapsilosis (setting [8]), 64 mg/L (≈ 173 µM).
As to `COc1cccc(C2NC(c3cccc(OC)c3)C3(C)CCCC2/C3=N\O)c1` (configuration not stated), the MIC90 was above 128 mg/L with Candida albicans (setting [1]); 128 mg/L (≈ 336 µM) with Cryptococcus neoformans (setting [2]); 128 mg/L (≈ 336 µM) in the test with Bacillus subtilis (setting [3]); above 128 mg/L with Pseudomonas aeruginosa (setting [4]); 128 mg/L (≈ 336 µM) in the test with Staphylococcus aureus (setting [5]); above 128 mg/L in the test on Klebsiella pneumoniae (setting [6]). Further, the MIC90 in the test on Aspergillus niger (setting [7]) and in the test with Candida parapsilosis (setting [8]) was above 128 mg/L each time.
Take `CO/N=C1\C2CCCC1(C)C(c1cccc(Cl)c1)NC2c1cccc(Cl)c1` (configuration not stated): the MIC90 worked out at 32 mg/L (≈ 79.3 µM) in the test on Candida albicans (setting [1]); 64 mg/L (≈ 159 µM) in the test with Cryptococcus neoformans (setting [2]); 128 mg/L (≈ 317 µM) with Bacillus subtilis (setting [3]); 64 mg/L (≈ 159 µM) in the test on Pseudomonas aeruginosa (setting [4]); 64 mg/L (≈ 159 µM) in the test on Staphylococcus aureus (setting [5]); 32 mg/L (≈ 79.3 µM) in the test with Klebsiella pneumoniae (setting [6]). The results for the MIC90 in the test on Aspergillus niger (setting [7]) and in the test on Candida parapsilosis (setting [8]) were 128 mg/L (≈ 317 µM) and 32 mg/L (≈ 79.3 µM), respectively.
